Experimental data taken from ChEMBL document CHEMBL1143202.
Calls of active or inactive are those of the source. The calls are words filed in the database; no cut-off is given here.

Key:
Rattus norvegicus [1] = species on record: Rattus norvegicus; assay: Inhibition of succinate-cytochrome c reductase in Wistar Albino rat liver mitochondria at 200 uM relative to control; set-up: scale not given: the % may be the effect or the level left
Rattus norvegicus [2] = species on record: Rattus norvegicus; assay: Inhibition of succinate dehydrogenase in Wistar Albino rat liver mitochondria at 50 uM relative to control; set-up: scale not given: the % may be the effect or the level left
Rattus norvegicus [3] = species on record: Rattus norvegicus; assay: Inhibition of ATPase in Wistar Albino rat livers disrupted mitochondria at 25 uM relative to control; set-up: scale not given: the % may be the effect or the level left
Rattus norvegicus [4] = species on record: Rattus norvegicus; assay: Inhibition of succinate dehydrogenase in Wistar Albino rat liver mitochondria at 25 uM relative to control; set-up: scale not given: the % may be the effect or the level left
Rattus norvegicus [5] = species on record: Rattus norvegicus; assay: Effect on ADP/O ratio in Wistar Albino rat liver mitochondria at 25 uM in presence of succinate relative to control; assay type: functional
Procedure, shortened: (§1)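 Isolated rat liver mitochondria respiring on glutamate or succinate as substrate; oxygen consumption recorded. State 3 is the rate after ADP addition and state 4 the rate after ADP is exhausted. The respiratory control coefficient (RCC) and ADP/O ratio were determined in the same runs. Flavone tested across 25–200 μM.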

Rattus norvegicus [6] = species on record: Rattus norvegicus; assay: Inhibition of cytochrome c oxidase in Wistar Albino rat liver mitochondria at 100 uM relative to control; set-up: scale not given: the % may be the effect or the level left
Rattus norvegicus [7] = species on record: Rattus norvegicus; assay: Inhibition of ATPase in Wistar Albino rat livers intact mitochondria at 100 uM in presence of FCCP relative to control; set-up: scale not given: the % may be the effect or the level left
Rattus norvegicus [8] = species on record: Rattus norvegicus; assay: Effect on oxygen consumption rate in Wistar Albino rat liver mitochondria assessed as inhibition in state 3 respiration at 75 uM in presence of succinate relative to control; assay type: functional; set-up: scale not given: the % may be the effect or the level left; procedure, shortened: as §1
Rattus norvegicus [9] = species on record: Rattus norvegicus; assay: Effect on oxygen consumption rate in Wistar Albino rat liver mitochondria assessed as inhibition in state 3 respiration at 75 uM in presence of sodium glutamate relative to control; assay type: functional; set-up: scale not given: the % may be the effect or the level left; procedure, shortened: as §1
Rattus norvegicus [10] = species on record: Rattus norvegicus; assay: Effect on oxygen consumption rate in Wistar Albino rat liver mitochondria assessed as inhibition in state 4 respiration at 50 uM in presence of succinate relative to control; assay type: functional; set-up: scale not given: the % may be the effect or the level left; procedure, shortened: as §1
Rattus norvegicus [11] = species on record: Rattus norvegicus; assay: Inhibition of cytochrome c oxidase in Wistar Albino rat liver mitochondria at 75 uM relative to control; set-up: scale not given: the % may be the effect or the level left
Rattus norvegicus [12] = species on record: Rattus norvegicus; assay: Inhibition of ATPase in Wistar Albino rat livers intact mitochondria at 100 uM relative to control; set-up: scale not given: the % may be the effect or the level left
Rattus norvegicus [13] = species on record: Rattus norvegicus; assay: Effect on respiratory control coefficient in Wistar Albino rat liver mitochondria at 75 uM in presence of succinate relative to control; assay type: functional; procedure, shortened: as §1
Rattus norvegicus [14] = species on record: Rattus norvegicus; assay: Effect on ADP/O ratio in Wistar Albino rat liver mitochondria at 25 uM in presence of sodium glutamate relative to control; assay type: functional; procedure, shortened: as §1
Rattus norvegicus [15] = species on record: Rattus norvegicus; assay: Inhibition of NADH dehydrogenase in Wistar Albino rat liver mitochondria at 25 uM relative to control; set-up: scale not given: the % may be the effect or the level left
Rattus norvegicus [16] = species on record: Rattus norvegicus; assay: Effect on oxygen consumption rate in Wistar Albino rat liver mitochondria assessed as inhibition in state 4 respiration at 25 uM in presence of succinate relative to control; assay type: functional; set-up: scale not given: the % may be the effect or the level left; procedure, shortened: as §1
Liver [17] = assay: Reduction of cytochrome c in rat liver mitochondria in presence of EDTA at 200 uM; assay type: functional
Rattus norvegicus [18] = species on record: Rattus norvegicus; assay: Inhibition of ATPase in Wistar Albino rat livers disrupted mitochondria at 75 uM relative to control; set-up: scale not given: the % may be the effect or the level left
Rattus norvegicus [19] = species on record: Rattus norvegicus; assay: Inhibition of succinate oxidase in Wistar Albino rat liver mitochondria at 50 uM relative to control; set-up: scale not given: the % may be the effect or the level left
Rattus norvegicus [20] = species on record: Rattus norvegicus; assay: Effect on oxygen consumption rate in Wistar Albino rat liver mitochondria assessed as inhibition in state 3 respiration at 100 uM in presence of sodium glutamate relative to control; assay type: functional; set-up: scale not given: the % may be the effect or the level left; procedure, shortened: as §1
Rattus norvegicus [21] = species on record: Rattus norvegicus; assay: Inhibition of succinate oxidase in Wistar Albino rat liver mitochondria at 25 uM relative to control; set-up: scale not given: the % may be the effect or the level left
Rattus norvegicus [22] = species on record: Rattus norvegicus; assay: Effect on respiratory control coefficient in Wistar Albino rat liver mitochondria at 50 uM in presence of succinate relative to control; assay type: functional; procedure, shortened: as §1
Rattus norvegicus [23] = species on record: Rattus norvegicus; assay: Effect on ADP/O ratio in Wistar Albino rat liver mitochondria at 75 uM in presence of sodium glutamate relative to control; assay type: functional; procedure, shortened: as §1
Rattus norvegicus [24] = species on record: Rattus norvegicus; assay: Inhibition of ATPase in Wistar Albino rat livers intact mitochondria at 50 uM in presence of FCCP relative to control; set-up: scale not given: the % may be the effect or the level left
Rattus norvegicus [25] = species on record: Rattus norvegicus; assay: Effect on oxygen consumption rate in Wistar Albino rat liver mitochondria assessed as inhibition in state 3 respiration at 25 uM in presence of sodium glutamate relative to control; assay type: functional; set-up: scale not given: the % may be the effect or the level left; procedure, shortened: as §1
Liver [26] = assay: Reduction of cytochrome c in rat liver mitochondria in presence of NADH at 200 uM; assay type: functional
Rattus norvegicus [27] = species on record: Rattus norvegicus; assay: Inhibition of succinate dehydrogenase in Wistar Albino rat liver mitochondria at 200 uM relative to control; set-up: scale not given: the % may be the effect or the level left
Rattus norvegicus [28] = species on record: Rattus norvegicus; assay: Effect on oxygen consumption rate in Wistar Albino rat liver mitochondria assessed as inhibition in state 3 respiration at 200 uM in presence of succinate relative to control; assay type: functional; set-up: scale not given: the % may be the effect or the level left; procedure, shortened: as §1
Rattus norvegicus [29] = species on record: Rattus norvegicus; assay: Effect on ADP/O ratio in Wistar Albino rat liver mitochondria at 75 uM in presence of succinate relative to control; assay type: functional; procedure, shortened: as §1
Rattus norvegicus [30] = species on record: Rattus norvegicus; assay: Effect on respiratory control coefficient in Wistar Albino rat liver mitochondria at 100 uM in presence of succinate relative to control; assay type: functional; procedure, shortened: as §1
Rattus norvegicus [31] = species on record: Rattus norvegicus; assay: Inhibition of ATPase in Wistar Albino rat livers intact mitochondria at 50 uM relative to control; set-up: scale not given: the % may be the effect or the level left
Rattus norvegicus [32] = species on record: Rattus norvegicus; assay: Effect on respiratory control coefficient in Wistar Albino rat liver mitochondria at 75 uM in presence of sodium glutamate relative to control; assay type: functional; procedure, shortened: as §1
Rattus norvegicus [33] = species on record: Rattus norvegicus; assay: Effect on oxygen consumption rate in Wistar Albino rat liver mitochondria assessed as inhibition in state 3 respiration at 100 uM in presence of succinate relative to control; assay type: functional; set-up: scale not given: the % may be the effect or the level left; procedure, shortened: as §1
Rattus norvegicus [34] = species on record: Rattus norvegicus; assay: Inhibition of cytochrome c oxidase in Wistar Albino rat liver mitochondria at 50 uM relative to control; set-up: scale not given: the % may be the effect or the level left
Rattus norvegicus [35] = species on record: Rattus norvegicus; assay: Inhibition of NADH dehydrogenase in Wistar Albino rat liver mitochondria at 100 uM relative to control; set-up: scale not given: the % may be the effect or the level left
Rattus norvegicus [36] = species on record: Rattus norvegicus; assay: Inhibition of ATPase in Wistar Albino rat livers intact mitochondria at 25 uM in presence of FCCP relative to control; set-up: scale not given: the % may be the effect or the level left
Rattus norvegicus [37] = species on record: Rattus norvegicus; assay: Inhibition of succinate dehydrogenase in Wistar Albino rat liver mitochondria at 75 uM relative to control; set-up: scale not given: the % may be the effect or the level left
Rattus norvegicus [38] = species on record: Rattus norvegicus; assay: Effect on ADP/O ratio in Wistar Albino rat liver mitochondria at 100 uM in presence of sodium glutamate relative to control; procedure, shortened: as §1
Rattus norvegicus [39] = species on record: Rattus norvegicus; assay: Inhibition of NADH-cytochrome c reductase in Wistar Albino rat liver mitochondria at 50 uM relative to control; set-up: scale not given: the % may be the effect or the level left
Liver [40] = assay: Reduction of cytochrome c in rat liver mitochondria in presence of catalase at 200 uM; assay type: functional; set-up: scale not given: the % may be the effect or the level left
Rattus norvegicus [41] = species on record: Rattus norvegicus; assay: Inhibition of succinate oxidase in Wistar Albino rat liver mitochondria at 100 uM relative to control; set-up: scale not given: the % may be the effect or the level left

Activity (Rattus norvegicus [1]): 18%
Activity (Rattus norvegicus [2]): 69%
Activity (Rattus norvegicus [3]): 103%
Activity (Rattus norvegicus [4]): 71%
Activity (Rattus norvegicus [6]): 96%
Activity (Rattus norvegicus [7]): 100%
Activity (Rattus norvegicus [11]): 102%
Activity (Rattus norvegicus [12]): 97%
Activity (Rattus norvegicus [15]): 42%
Activity (Rattus norvegicus [18]): 105%
Activity (Rattus norvegicus [19]): 83%
Activity (Rattus norvegicus [21]): 87%
Activity (Rattus norvegicus [24]): 90%
Activity (Rattus norvegicus [27]): 51%
Activity (Rattus norvegicus [31]): 94%
Activity (Rattus norvegicus [34]): 104%
Activity (Rattus norvegicus [35]): 50%
Activity (Rattus norvegicus [36]): 93%
Activity (Rattus norvegicus [37]): 78%
Activity (Rattus norvegicus [38]): 88.6%
Activity (Rattus norvegicus [39]): 45%
Activity (Liver [40]): 15%
Activity (Rattus norvegicus [41]): 77%
SMILES: COc1c(O)cc2oc(-c3ccc(O)c(O)c3)cc(=O)c2c1O
Activity (Rattus norvegicus [5]): 85.8%
Activity (Rattus norvegicus [8]): 51.2%
Activity (Rattus norvegicus [9]): 54.9%
Activity (Rattus norvegicus [10]): 109%
Activity (Rattus norvegicus [13]): 52.9%
Activity (Rattus norvegicus [14]): 92.8%
Activity (Rattus norvegicus [16]): 106%
Activity (Liver [17]): Active
Activity (Rattus norvegicus [20]): 31.8%
Activity (Rattus norvegicus [22]): 55.1%
Activity (Rattus norvegicus [23]): 90.6%
Activity (Rattus norvegicus [25]): 84.9%
Activity (Liver [26]): Active
Activity (Rattus norvegicus [28]): 34.7%
Activity (Rattus norvegicus [29]): 81.6%
Activity (Rattus norvegicus [30]): 36.8%
Activity (Rattus norvegicus [32]): 40.9%
Activity (Rattus norvegicus [33]): 45.4%
